Experimental data taken from ChEMBL document CHEMBL1649261, “Pharmacodynamic profile of tigecycline against methicillin-resistant Staphylococcus aureus in an experimental pneumonia model” (Antimicrob Agents Chemother, 2009).
≈ marks a conversion by molar mass, not a printed value.

Experiments:
Staphylococcus aureus [1] = experiment: Antibacterial activity against methicillin-susceptible Staphylococcus aureus ATCC 29213 by microdilution method; format: functional
Outline: (§1)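 Tigecycline MIC measured in triplicate by broth microdilution following CLSI guidelines. Isolates were stored at −80°C in skim milk and subcultured twice on blood agar before testing.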

Staphylococcus aureus [2] = experiment: Antibacterial activity against community-acquired methicillin-resistant Staphylococcus aureus 144 by microdilution method; format: functional; outline: as §1
Staphylococcus aureus [3] = experiment: Antibacterial activity against community-acquired methicillin-resistant Staphylococcus aureus 147 by microdilution method; format: functional; outline: as §1
Staphylococcus aureus [4] = experiment: Antibacterial activity against hospital-acquired methicillin-resistant Staphylococcus aureus 56 by microdilution method; format: functional; outline: as §1
Staphylococcus aureus [5] = experiment: Antibacterial activity against hospital-acquired methicillin-resistant Staphylococcus aureus 152 by microdilution method; format: functional; outline: as §1
[6] = Cmax in BALB/c mouse infected with Staphylococcus aureus at 6.25 mg/kg, sc administered as single dose; format: ADME, organism-based; parameters: dose 6.25 mg/kg, route subcutaneous; conditions: in vivo
Outline: (§2)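 Neutropenic BALB/c mice (cyclophosphamide ip 250 and 100 mg/kg, days −4 and −1) with S. aureus pneumonia from oral instillation of 0.05 ml of a 3% mucin suspension received a single 0.2-ml sc dose in normal saline. Serum was taken at 0.25, 0.5, 1, 1.5, 2, 4, 6 and 8 h, six mice per time point. Drug was measured by validated HPLC.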

[7] = Cmax in BALB/c mouse infected with Staphylococcus aureus at 50 mg/kg, sc administered as single dose; format: ADME, organism-based; parameters: dose 50 mg/kg, route subcutaneous; conditions: in vivo; outline: as §2
[8] = Tmax in BALB/c mouse infected with Staphylococcus aureus at 12.5 mg/kg, sc administered as single dose; format: ADME, organism-based; parameters: dose 12.5 mg/kg, route subcutaneous; conditions: in vivo; outline: as §2
[9] = Tmax in BALB/c mouse infected with Staphylococcus aureus at 25 mg/kg, sc administered as single dose; format: ADME, organism-based; parameters: dose 25 mg/kg, route subcutaneous; conditions: in vivo; outline: as §2
[10] = Half life in BALB/c mouse infected with Staphylococcus aureus at 6.25 mg/kg, sc administered as single dose; format: ADME, organism-based; parameters: dose 6.25 mg/kg, route subcutaneous; conditions: in vivo; outline: as §2
[11] = Half life in BALB/c mouse infected with Staphylococcus aureus at 50 mg/kg, sc administered as single dose; format: ADME, organism-based; parameters: dose 50 mg/kg, route subcutaneous; conditions: in vivo; outline: as §2
Mus musculus [12] = experiment: Volume of distribution in BALB/c mouse infected with Staphylococcus aureus at 6.25 mg/kg, sc administered as single dose; format: ADME, organism-based; parameters: dose 6.25 mg/kg, route subcutaneous; conditions: in vivo; outline: as §2
Mus musculus [13] = experiment: Volume of distribution in BALB/c mouse infected with Staphylococcus aureus at 50 mg/kg, sc administered as single dose; format: ADME, organism-based; parameters: dose 50 mg/kg, route subcutaneous; conditions: in vivo; outline: as §2
[14] = Protein binding in Staphylococcus aureus-infected BALB/c mouse serum at 12.5 mg/kg, sc administered as single dose; format: ADME, organism-based; parameters: dose 12.5 mg/kg, route subcutaneous; conditions: read-out: PB (converted)
Outline: (§3)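 Ultrafiltration was run in triplicate with 30,000-MW cutoff devices. Drug was diluted into fresh mouse serum to final 1.5, 3, 6 and 15 μg/ml, held at 37°C for 10 min with shaking, and centrifuged at 1,000 × g for 45 min at 10°C. Binding was calculated as (S − SUF)/S × 100 for each concentration, each matched to a dose by its peak serum level.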

[15] = Protein binding in Staphylococcus aureus-infected BALB/c mouse serum at 50 mg/kg, sc administered as single dose; format: ADME, organism-based; parameters: dose 50 mg/kg, route subcutaneous; conditions: read-out: PB (converted); outline: as §3
[16] = AUC (0 to 8 hrs) in Staphylococcus aureus-infected BALB/c mouse epithelial lining fluid at 12.5 mg/kg, sc administered as single dose; format: ADME, organism-based; parameters: time < 8 hr, dose 12.5 mg/kg, route subcutaneous
Outline: (§4)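 Infected neutropenic BALB/c mice received a single sc dose in saline. Normal-saline bronchoalveolar lavage was done at 0.25, 1, 4 and 8 h, six mice per time. HPLC drug levels in lavage were converted to epithelial lining fluid concentrations with the serum/BAL urea ratio. AUC0-8 was calculated by the trapezoidal rule, and ELF drug was taken as free drug.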

[17] = AUC (0 to 8 hrs) in Staphylococcus aureus-infected BALB/c mouse epithelial lining fluid at 25 mg/kg, sc administered as single dose; format: ADME, organism-based; parameters: time < 8 hr, dose 25 mg/kg, route subcutaneous; outline: as §4
[18] = AUC (0 to 8 hrs) in Staphylococcus aureus-infected BALB/c mouse epithelial lining fluid at 50 mg/kg, sc administered as single dose; format: ADME, organism-based; parameters: time < 8 hr, dose 50 mg/kg, route subcutaneous; outline: as §4
[19] = Ratio of fAUC (0 to 8 hrs) in epithelial lining fluid to plasma of Staphylococcus aureus-infected BALB/c mouse at 12.5 mg/kg, sc administered as single dose; format: ADME, organism-based; parameters: dose 12.5 mg/kg, route subcutaneous
Outline: (§5)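 Neutropenic BALB/c mice (cyclophosphamide ip 250 and 100 mg/kg, 4 d and 1 d pre-inoculation) infected orally with S. aureus in 3% mucin. Single 0.2-ml sc dose in normal saline; six mice per time point. Serum sampled 0.25–8 h, BAL at 0.25, 1, 4, 8 h; HPLC; ELF by urea correction. Trapezoidal AUC0-8; serum corrected for ultrafiltration protein binding, BAL drug assumed free.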

[20] = Ratio of fAUC (0 to 8 hrs) in epithelial lining fluid to plasma of Staphylococcus aureus-infected BALB/c mouse at 50 mg/kg, sc administered as single dose; format: ADME, organism-based; parameters: dose 50 mg/kg, route subcutaneous; outline: as §5
[21] = Ratio of fAUC to MIC in community-acquired methicillin-resistant Staphylococcus aureus 147-infected BALB/c mouse at 80% maximal effective concentration; format: functional
Outline: (§6)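 Neutropenic BALB/c mice (cyclophosphamide 250 and 100 mg/kg i.p., 4 and 1 days before infection) were infected by oral inhalation of 0.05 ml inoculum in 3% mucin under isoflurane. Subcutaneous tigecycline (1.56–150 mg/kg/day, single or 2–3 divided doses, saline vehicle) was started 6 h post-infection. At 24 h lungs were homogenized and plated; change in log10 CFU was taken versus 0-h controls.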

[22] = Ratio of fAUC to MIC in methicillin-susceptible Staphylococcus aureus ATCC 29213-infected BALB/c mouse at […] maximal effective concentration; format: functional
Outline: (§7)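 Mice were neutropenic and infected by lung instillation with ATCC 29213, with the MIC set by CLSI broth microdilution in triplicate. Sc treatment started 6 h post-inoculation at 1.56–150 mg/kg/day, given as one, two or three doses. Lung CFU at 24 h were compared with 0-h controls. Change in log10 CFU was fitted against protein-binding-corrected fAUC/MIC with a sigmoid Emax model.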

[23] = Ratio of fAUC to MIC in community-acquired methicillin-resistant Staphylococcus aureus 144-infected BALB/c mouse at […] maximal effective concentration; format: functional; outline: as §6
[24] = Ratio of fAUC to MIC in methicillin-susceptible Staphylococcus aureus ATCC 29213-infected BALB/c mouse at bacteriostatic concentration; format: functional; outline: as §7
[25] = Ratio of fAUC to MIC in community-acquired methicillin-resistant Staphylococcus aureus 156-infected BALB/c mouse at bacteriostatic concentration; format: functional; outline: as §6
[26] = Ratio of fAUC to MIC in community-acquired methicillin-resistant Staphylococcus aureus 147-infected BALB/c mouse at bacteriostatic concentration; format: functional; outline: as §6
[27] = Ratio of fAUC to MIC in hospital-acquired methicillin-resistant Staphylococcus aureus 152-infected BALB/c mouse at bacteriostatic concentration; format: functional
Outline: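 Neutropenic BALB/c mice (cyclophosphamide ip 250 and 100 mg/kg, 4 days and 1 day pre-inoculation), isoflurane-anaesthetised, inoculated via the mouth with 0.05 ml of 3.0 × 10^8 CFU/ml in 3% mucin. SC tigecycline in saline, 1.56–150 mg/kg/day single or 2–3 divided doses from 6 h. Whole-lung CFU at 24 h versus 0-h controls; sigmoid Emax fit of Δlog10 CFU against fAUC/MIC gives stasis value.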

CN(C)c1cc(NC(=O)CNC(C)(C)C)c(O)c2c1C[C@H]1C[C@H]3[C@H](N(C)C)C(O)=C(C(N)=O)C(=O)[C@@]3(O)C(O)=C1C2=O [TIGECYCLINE]
MIC (Staphylococcus aureus [1]): 0.25 µg/mL (≈ 0.427 µM)
MIC (Staphylococcus aureus [2]): 0.25 µg/mL (≈ 0.427 µM)
MIC (Staphylococcus aureus [3]): 0.25 µg/mL (≈ 0.427 µM)
MIC (Staphylococcus aureus [4]): 0.5 µg/mL (≈ 0.854 µM)
MIC (Staphylococcus aureus [5]): 0.25 µg/mL (≈ 0.427 µM)
Cmax [6]: 1570 ng/mL
Cmax [7]: 15800 ng/mL
Tmax [8]: 0.27 h
Tmax [9]: 0.74 h
half-life [10]: 12.4 h
half-life [11]: 11.5 h
Vd (Mus musculus [12]): 3.44 L/kg
Vd (Mus musculus [13]): 2.62 L/kg
fraction unbound [14]: 0.128
fraction unbound [15]: 0.041
AUC(0-t) at 8 h [16]: 11000 ng·h/mL
AUC(0-t) at 8 h [17]: 20400 ng·h/mL
AUC(0-t) at 8 h [18]: 41900 ng·h/mL
Kp uu [19]: 7.02
Kp uu [20]: 23.9
fAUC/MIC [21]: 3.12
fAUC/MIC [22]: 2.33
fAUC/MIC [23]: 2.29
fAUC/MIC [24]: 2.38
fAUC/MIC [25]: 4.18
fAUC/MIC [26]: 0.41
fAUC/MIC [27]: 1.51
